Laboratory results as given in publication PMC7655718 (The Journal of antibiotics, 2020).
Converted amounts (≈) assume the structure as drawn. Where two headings read alike, the source gives them in different places.

Legend:
A. baumannii ATCC 19606 = experiment: Time kill assay; type: cell-based, Acinetobacter baumannii; conditions: 4xMIC
Outline: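 Growth curves by optical density set the log phase. Log-phase bacteria (about 2 h shaking in Mueller Hinton broth II) were diluted in warm broth to about 3x10^6 cfu/mL. They were exposed to compound at 4xMIC (other multiples where indicated), in triplicate, at 35 °C. Colistin (A. baumannii) or vancomycin (S. aureus) and DMSO were included. Samples at 0, 2, 4, 6, 8, 10, 12 and 24 h were counted by drop plate on blood agar (18-24 h, 35 °C). Log cfu/mL was plotted against time.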

[1] = test system: A. baumannii ATCC 747 (Ab47); experiment: MIC, microdilution with resazurin; type: cell-based, Acinetobacter baumannii; conditions: Acinetobacter baumannii, ATCC747, read-out: MIC Ab47
Outline: (§1)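 Compounds dissolved in DMSO at 2 mg/mL. Overnight blood-agar colonies were suspended in PBS to 0.5 McFarland, then diluted in Mueller Hinton broth to about 1x10^6 cfu/mL with resazurin (1:1000 of 0.1% w/v stock). Twofold DMSO dilutions were added 1:40, giving 50 to 0.4 μg/mL at 2.5% DMSO. Incubation was 35 °C for 16-20 h. Blue/non-turbid wells counted as inhibited, pink/turbid as grown.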

[2] = test system: S. aureus ATCC 33592 (Sa92); experiment: MIC, microdilution with resazurin; type: cell-based; conditions: Staphylococcus aureus, ATCC33592, read-out: MIC Sa92
Outline: as §1

[3] = test system: S. aureus ATCC 33591 (Sa91); experiment: MIC, microdilution with resazurin; type: cell-based; conditions: Staphylococcus aureus, ATCC33591, read-out: MIC Sa91
Outline: as §1

[4] = test system: B. subtilis ATCC 6623 (Bs); experiment: MIC, microdilution with resazurin; type: cell-based, Bacillus subtilis; conditions: Bacillus subtilis, ATCC6623, read-out: MIC Bs
[5] = test system: A. baumannii ATCC 19606 (type strain, Ab06); experiment: MIC and MBC; type: cell-based, Acinetobacter baumannii; conditions: Acinetobacter baumannii
Outline: as §1

[6] = test system: S. aureus BAA-2312 (Sa12); experiment: MIC, microdilution with resazurin; type: cell-based; conditions: Staphylococcus aureus, BAA2312, read-out: MIC Sa12
Outline: as §1

[7] = test system: S. aureus ATCC 700699 (Sa99); experiment: MIC, microdilution with resazurin; type: cell-based; conditions: Staphylococcus aureus, ATCC700699, read-out: MIC Sa99
Outline: as §1

[8] = test system: S. aureus ATCC 25923 (Sa23); experiment: MIC, microdilution with resazurin; type: cell-based; conditions: Staphylococcus aureus, ATCC25923, read-out: MIC Sa23
Outline: as §1

[9] = test system: S. epidermidis 700296 (Se); experiment: MIC, microdilution with resazurin; type: cell-based; conditions: Staphylococcus epidermidis, read-out: MIC Se
Outline: as §1

[10] = test system: tested Gram-positive bacterial strains; experiment: MIC, text summary over tested Gram-positive strains; type: cell-based
[11] = test system: human embryonic kidney cell line (HEK293); experiment: Toxicity against HEK293 cell line; type: cell-based
[12] = test system: S. aureus ATCC 25923 biofilm formation; experiment: Biofilm inhibition assay; type: cell-based, Staphylococcus aureus; conditions: 2xMIC, MIC and 0.5xMIC concentrations, 24 hours
Outline: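 Blood-agar culture was suspended in PBS (0.5 McFarland), then diluted 1:100 in yeast extract casamino acid broth (about 1x10^6 cfu/mL). Compound at 2xMIC, MIC and 0.5xMIC was added before biofilm formation, in triplicate, with broth-only and bacteria+DMSO controls. Incubation was 35 °C for 24 h. Wells were PBS-washed, dried, stained with 0.1% crystal violet, solubilised in 33% acetic acid and read at 620 nm. % inhibition = [1−(ODcompound−ODbroth)/(ODdmso−ODbroth)]×100, from mean and SD.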

Compound | time kill effect (A. baumannii ATCC 19606; 24 hours at 35 °C) | increase in log10 cfu/mL of the bacterial population (A. baumannii ATCC 19606; through 24 hours) | MIC [1] | MIC [2] | MIC [3] | MIC [4] | MBC ([5]; ATCC19606) | MIC ([5]; ATCC19606) | MIC ([5]; ATCC19606, read-out: MIC Ab06) | MIC [6] | MIC [7] | MIC [8] | MIC [9] | antimicrobial activity against the tested strains [10] | toxicity for HEK293 [11] | MIC ([10]; read-out: MIC value as low as) | inhibition of biofilm formation [12] | MIC ([10]; Staphylococcus aureus, read-out: MIC value against S. aureus strains)
O=C(O)c1ccc(-n2cc(/C=N/Nc3ccc(Cl)cc3)c(-c3ccc4ccccc4c3)n2)cc1 [Compound 16] | bacteriostatic effect | ≤ 2 fold | 6.25 µg/mL (≈ 13.4 µM) | 3.12 µg/mL (≈ 6.69 µM) | 12.5 µg/mL (≈ 26.8 µM) | 12.5 µg/mL (≈ 26.8 µM) | 50 µg/mL (≈ 107 µM) | 3.12 µg/mL (≈ 6.69 µM) | 3.12 µg/mL (≈ 6.69 µM) | 6.25 µg/mL (≈ 13.4 µM) | 1.56 µg/mL (≈ 3.34 µM) | 6.25 µg/mL (≈ 13.4 µM) | 6.25 µg/mL (≈ 13.4 µM) | – | – | – | – | –
CCc1ccccc1N/N=C/c1cn(-c2ccc(C(=O)O)cc2)nc1-c1ccc2ccccc2c1 [Compound 12] | – | – | > 50 µg/mL | 12.5 µg/mL (≈ 27.1 µM) | 25 µg/mL (≈ 54.3 µM) | 25 µg/mL (≈ 54.3 µM) | – | – | > 50 µg/mL | 25 µg/mL (≈ 54.3 µM) | 12.5 µg/mL (≈ 27.1 µM) | 25 µg/mL (≈ 54.3 µM) | > 25 µg/mL | reduced the potency drastically | – | – | – | –
COC(=O)N/N=C/c1cn(-c2ccc(C(=O)O)cc2)nc1-c1ccc2ccccc2c1 [Compound 34] | – | – | > 50 µg/mL | > 50 µg/mL | > 50 µg/mL | > 50 µg/mL | – | – | > 50 µg/mL | > 50 µg/mL | > 50 µg/mL | > 50 µg/mL | > 50 µg/mL | failed to show any remarkable antimicrobial activity | – | – | – | –
O=C(O)c1ccc(-n2cc(/C=N/Nc3c(F)c(F)c(F)c(F)c3F)c(-c3ccc4ccccc4c3)n2)cc1 [Compound 24] | – | – | > 50 µg/mL | 0.78 µg/mL (≈ 1.49 µM) | > 50 µg/mL | 1.56 µg/mL (≈ 2.99 µM) | – | – | > 50 µg/mL | > 50 µg/mL | 0.78 µg/mL (≈ 1.49 µM) | 3.12 µg/mL (≈ 5.98 µM) | > 50 µg/mL | – | selective toxicity for bacterial cells | ≥ 0.78 µg/mL | – | –
CN1CCN(/N=C/c2cn(-c3ccc(C(=O)O)cc3)nc2-c2ccc3ccccc3c2)CC1 [Compound 31] | – | – | > 50 µg/mL | > 50 µg/mL | > 50 µg/mL | > 50 µg/mL | – | – | > 50 µg/mL | > 50 µg/mL | > 50 µg/mL | > 50 µg/mL | > 50 µg/mL | failed to show any remarkable antimicrobial activity | – | – | – | –
O=C(O)c1ccc(-n2cc(/C=N/Nc3ccc([N+](=O)[O-])cc3)c(-c3ccc4ccccc4c3)n2)cc1 [Compound 27] | – | – | > 50 µg/mL | > 50 µg/mL | > 50 µg/mL | > 50 µg/mL | – | – | > 50 µg/mL | > 50 µg/mL | > 50 µg/mL | > 50 µg/mL | > 50 µg/mL | eliminated the activity | – | – | – | –
O=C(O)c1ccc(-n2cc(/C=N/N(Cc3ccccc3)c3ccccc3)c(-c3ccc4ccccc4c3)n2)cc1 [Compound 9] | – | – | > 50 µg/mL | 1.56 µg/mL (≈ 2.99 µM) | 1.56 µg/mL (≈ 2.99 µM) | 25 µg/mL (≈ 47.8 µM) | – | – | > 50 µg/mL | 3.12 µg/mL (≈ 5.98 µM) | 1.56 µg/mL (≈ 2.99 µM) | 3.12 µg/mL (≈ 5.98 µM) | 3.12 µg/mL (≈ 5.98 µM) | – | – | ≥ 1.56 µg/mL | – | –
O=C(O)c1ccc(N/N=C/c2cn(-c3ccc(C(=O)O)cc3)nc2-c2ccc3ccccc3c2)cc1 [Compound 28] | – | – | > 50 µg/mL | > 50 µg/mL | > 50 µg/mL | > 50 µg/mL | – | – | > 50 µg/mL | > 50 µg/mL | > 50 µg/mL | > 50 µg/mL | > 50 µg/mL | eliminated the activity | – | – | – | –
N#Cc1ccc(N/N=C/c2cn(-c3ccc(C(=O)O)cc3)nc2-c2ccc3ccccc3c2)cc1 [Compound 26] | – | – | > 50 µg/mL | > 50 µg/mL | > 50 µg/mL | > 50 µg/mL | – | – | > 50 µg/mL | > 50 µg/mL | > 50 µg/mL | > 50 µg/mL | > 50 µg/mL | eliminated the activity | – | – | – | –
CN(C)/N=C/c1cn(-c2ccc(C(=O)O)cc2)nc1-c1ccc2ccccc2c1 [Compound 29] | – | – | > 50 µg/mL | > 25 µg/mL | > 50 µg/mL | > 25 µg/mL | – | – | > 50 µg/mL | > 50 µg/mL | 25 µg/mL (≈ 65 µM) | > 25 µg/mL | > 25 µg/mL | did not show any activity | – | – | – | –
O=C(O)c1ccc(-n2cc(/C=N/NC3=NCCN3)c(-c3ccc4ccccc4c3)n2)cc1 [Compound 33] | – | – | > 50 µg/mL | > 50 µg/mL | > 50 µg/mL | > 50 µg/mL | – | – | > 50 µg/mL | > 50 µg/mL | > 50 µg/mL | > 50 µg/mL | > 50 µg/mL | failed to show any remarkable antimicrobial activity | – | – | – | –
O=C(O)c1ccc(-n2cc(/C=N/N(c3ccccc3)c3ccccc3)c(-c3ccc4ccccc4c3)n2)cc1 [Compound 8] | – | – | > 50 µg/mL | 1.56 µg/mL (≈ 3.07 µM) | 3.12 µg/mL (≈ 6.14 µM) | 12.5 µg/mL (≈ 24.6 µM) | – | – | > 50 µg/mL | 3.12 µg/mL (≈ 6.14 µM) | 1.56 µg/mL (≈ 3.07 µM) | 1.56 µg/mL (≈ 3.07 µM) | 1.56 µg/mL (≈ 3.07 µM) | – | – | ≥ 1.56 µg/mL | very effective | –
COc1ccc(N/N=C/c2cn(-c3ccc(C(=O)O)cc3)nc2-c2ccc3ccccc3c2)cc1 [Compound 13] | – | – | > 50 µg/mL | 25 µg/mL (≈ 54.1 µM) | 25 µg/mL (≈ 54.1 µM) | > 25 µg/mL | – | – | > 50 µg/mL | > 25 µg/mL | 12.5 µg/mL (≈ 27 µM) | > 25 µg/mL | > 25 µg/mL | reduced the potency drastically | – | – | – | –
O=C(O)c1ccc(-n2cc(/C=N/n3cnnc3)c(-c3ccc4ccccc4c3)n2)cc1 [Compound 32] | – | – | > 50 µg/mL | > 50 µg/mL | > 50 µg/mL | > 50 µg/mL | – | – | > 50 µg/mL | > 50 µg/mL | > 50 µg/mL | > 50 µg/mL | > 50 µg/mL | failed to show any remarkable antimicrobial activity | – | – | – | –
O=C(O)c1ccc(-n2cc(/C=N/Nc3ccccc3)c(-c3ccc4ccccc4c3)n2)cc1 [Compound 6] | – | – | > 50 µg/mL | 12.5 µg/mL (≈ 28.9 µM) | > 25 µg/mL | 25 µg/mL (≈ 57.8 µM) | – | – | > 50 µg/mL | 25 µg/mL (≈ 57.8 µM) | 12.5 µg/mL (≈ 28.9 µM) | 25 µg/mL (≈ 57.8 µM) | 25 µg/mL (≈ 57.8 µM) | – | – | – | – | 25 µg/mL (≈ 57.8 µM)
O=C(O)c1ccc(-n2cc(/C=N/N3CCCCC3)c(-c3ccc4ccccc4c3)n2)cc1 [Compound 30] | – | – | > 50 µg/mL | 25 µg/mL (≈ 58.9 µM) | > 25 µg/mL | 25 µg/mL (≈ 58.9 µM) | – | – | > 50 µg/mL | > 50 µg/mL | 25 µg/mL (≈ 58.9 µM) | > 25 µg/mL | > 25 µg/mL | failed to show any remarkable antimicrobial activity | – | – | – | –
Cc1ccc(N/N=C/c2cn(-c3ccc(C(=O)O)cc3)nc2-c2ccc3ccccc3c2)cc1 [Compound 11] | – | – | > 50 µg/mL | 12.5 µg/mL (≈ 28 µM) | 25 µg/mL (≈ 56 µM) | 25 µg/mL (≈ 56 µM) | – | – | > 50 µg/mL | 25 µg/mL (≈ 56 µM) | 6.25 µg/mL (≈ 14 µM) | 25 µg/mL (≈ 56 µM) | 25 µg/mL (≈ 56 µM) | reduced the potency drastically | – | – | – | –
CN(/N=C/c1cn(-c2ccc(C(=O)O)cc2)nc1-c1ccc2ccccc2c1)c1ccccc1 [Compound 7] | – | – | > 50 µg/mL | 1.56 µg/mL (≈ 3.49 µM) | > 50 µg/mL | > 50 µg/mL | – | – | > 50 µg/mL | > 50 µg/mL | 1.56 µg/mL (≈ 3.49 µM) | > 50 µg/mL | > 50 µg/mL | – | – | – | – | –
